Experimental data pooled from the literature.
Lines come from different studies, so protocols differ. Values after ≈ are worked out from the molar mass of the structure shown.
Organism: Pseudomonas aeruginosa

The inhibition zone of `COc1c(C)c(OS(=O)(=O)c2ccc3ccccc3c2)c(C)c(OS(=O)(=O)c2ccc3ccccc3c2)c1C(=O)/C=C/c1ccccc1` is reported as 14 mm (microbial growth, well diffusion; ATCC27853; 5 µg/mL).
For `O=c1cccccc1SSc1cccccc1=O`, the MIC80 was over 71.4 µM (microbial growth, broth dilution; ATCC27853).
With `CC[C@H]1OC(=O)[C@H](C)[C@@H](O[C@H]2C[C@@](C)(OC)[C@@H](O)[C@H](C)O2)[C@H](C)[C@@H](O[C@@H]2O[C@H](C)C[C@H](N(C)C)[C@H]2O)[C@](C)(O)C[C@@H](C)/C(=N\OCOCCOC)[C@H](C)[C@@H](O)[C@]1(C)O` the inhibition zone was 19 mm (microbial growth, disc diffusion; ATCC9721; 20000 µg/mL, 24 h).
`COc1c(C)c(OC)c(C(=O)/C=C/c2ccccc2)c(OC)c1C` gave an MBC of over 5000 µg/mL (microbial killing, broth dilution; ATCC27853).
`CC(C)Oc1c(NC(=O)c2ccc(NC(=O)[C@H](CC(N)=O)NC(=O)c3ccc(NC(=O)c4ccc(C#N)c(Cl)c4)cc3)cc2)ccc(C(=O)Nc2ccc(C(=O)O)cc2)c1O` has an MIC of over 64 µg/mL (microbial growth; PA14).
`COc1cc(C=CC(=O)CC(c2ccc(N(C)C)cc2)n2ccnc2)ccc1O` (centres unmarked) gave an inhibition zone of 7.66 mm (microbial growth, disc diffusion; ATCC27853; 250 µg/mL).
The MBC of `CN[C@H](CC(C)C)C(=O)N[C@H]1C(=O)N[C@@H](CC(N)=O)C(=O)N[C@H]2C(=O)N[C@H]3C(=O)N[C@H](C(=O)N[C@H](C(=O)O)c4cc(O)cc(O)c4-c4cc3ccc4O)[C@H](O)c3ccc(c(Cl)c3)Oc3cc2cc(c3O[C@@H]2O[C@H](CO)[C@@H](O)[C@H](O)[C@H]2O[C@H]2C[C@](C)(N)[C@H](O)[C@H](C)O2)Oc2ccc(cc2Cl)[C@H]1O` is reported as over 128 µM (microbial killing, broth dilution; ATCC9027).
The inhibition zone of `COc1cc(C=CC(=O)CC(c2ccc([N+](=O)[O-])cc2)n2ccnc2)ccc1O` (centres unmarked) is reported as 7.67 mm (microbial growth, disc diffusion; ATCC27853; 500 µg/mL).
With `CC1(C)SC2C(NC(=O)C(NC(=O)C3=C(O)C(Cc4ccccc4)NC3=O)c3ccccc3)C(=O)N2C1C(=O)O` (centres unmarked) the inhibition zone was 10.7 mm (microbial growth, well diffusion; PAO1; 200 µM).
The MIC80 of `O=C(Cc1ccccc1)Sc1cccccc1=O` is reported as over 71.4 µM (microbial growth, broth dilution; ATCC27853).
`C=CCCCCCCCCCCCC(O)CC(O)CO` (centres unmarked) has an IC50 of over 200 µg/mL (microbial growth, broth dilution; ATCC27853).
The MIC50 of `C[C@H]1NCc2cc(-c3ccc4c(=O)c(C(=O)O)cn(C5CC5)c4c3OC(F)F)ccc21` is reported as 2 µg/mL (≈ 4.69 µM) (microbial growth, broth dilution; clinical isolate).
`CC1(C)S[C@@H]2[C@H](NC(=O)[C@H](N)c3ccccc3)C(=O)N2[C@H]1C(=O)O` has an inhibition zone of 8 mm (microbial growth, well diffusion; PAO1; 200 µM).
`CCCC(=O)Oc1c(C)c(O)c(C(=O)/C=C/c2ccccc2)c(OC)c1C` gave an MBC of over 5000 µg/mL (microbial killing, broth dilution; ATCC27853).
`O=c1cccccc1Sc1cccccc1=O` has an MIC80 of over 71.4 µM (microbial growth, broth dilution; ATCC27853).
For `CC(C)Oc1c(NC(=O)c2ccc(NC(=O)[C@H](CC(N)=O)NC(=O)c3ccc(CCNC(=O)c4ccc(C#N)cc4)cc3)cc2)ccc(C(=O)Nc2ccc(C(=O)O)cc2)c1O`, the MIC was over 64 µg/mL (microbial growth; PA14).
The MBC of `COc1c(C)c(OCc2ccccc2)c(C)c(O)c1C(=O)/C=C/c1ccccc1` is reported as over 5000 µg/mL (microbial killing, broth dilution; ATCC27853).
